Test results reported in ChEMBL document CHEMBL1146370 (Bioorg Med Chem, 2007).

Assays:
[1] = biological target: Vasopressin V1a receptor (Homo sapiens, UniProt P37288); test: Binding affinity for human cloned vasopressin V1a receptor expressed in CHO cells; type: cell-based
Method in brief: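 Whole-cell competition binding on CHO cells stably expressing human V1a, grown in alpha-MEM with 10% FBS and 250 ug/ml G418. Cells were plated at least 2 days ahead and incubated 30 min at 37 °C in HEPES/BSA/DMEM buffer (pH 7.0) with 1 nM [3H]AVP and 5 test concentrations (usually 0.1–1000 nM), in triplicate. Nonspecific binding was set with 100 nM AVP. Bound radioactivity was SDS-lysed and scintillation-counted. Curve-fit IC50 was converted to Ki with a 0.61 factor.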

[2] = Cmax in Sprague-Dawley rat plasma at 20 mg/kg, po; type: ADME, organism-based; set-up: dose 20 mg/kg, route oral
Method in brief: (§1)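 Sprague-Dawley rats were gavaged with 20 mg/kg in 23% hydroxypropyl-beta-cyclodextrin with 0.68% lactic acid; the screen co-dosed three compounds per animal. Blood was taken by cardiac puncture under CO2 anesthesia into sodium heparin at 0.25, 0.5, 1, 2, 4, 8, 12 and 24 h, from 3 rats per time point. Plasma was separated within 1 h. Plasma and brain levels were measured by LC/MS.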

[3] = Tmax in Sprague-Dawley rat plasma at 20 mg/kg, po; type: ADME, organism-based; set-up: dose 20 mg/kg, route oral; method in brief: as §1
[4] = Half life in Sprague-Dawley rat plasma at 20 mg/kg, po; type: ADME, organism-based; set-up: dose 20 mg/kg, route oral; method in brief: as §1
[5] = Cmax in Sprague-Dawley rat brain at 20 mg/kg, po; type: ADME, organism-based; set-up: dose 20 mg/kg, route oral; method in brief: as §1
[6] = Half life in Sprague-Dawley rat brain at 20 mg/kg, po; type: ADME, organism-based; set-up: dose 20 mg/kg, route oral; method in brief: as §1
[7] = Drug level in dog brain at 10 mg/kg, po after 4 hrs; type: ADME, organism-based, Canis lupus familiaris; set-up: dose 10 mg/kg, route oral; details: read-out: Drug uptake
Method in brief: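 A single dog received an oral dose of 10 mg/kg in 10% DMSO/90% PEG300. Brain regions (cortex, brain stem, cerebellum, hypothalamus, hippocampus) and blood were frozen and stored at −70 °C. Samples were homogenized in pH 9.4 buffer, extracted with ethyl acetate with an extraction reference added, reconstituted in acetonitrile, and quantified by ESI LC/MS/MS against spiked control brain standards.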

Chain of Vasopressin V1a receptor (P37288 whole entry): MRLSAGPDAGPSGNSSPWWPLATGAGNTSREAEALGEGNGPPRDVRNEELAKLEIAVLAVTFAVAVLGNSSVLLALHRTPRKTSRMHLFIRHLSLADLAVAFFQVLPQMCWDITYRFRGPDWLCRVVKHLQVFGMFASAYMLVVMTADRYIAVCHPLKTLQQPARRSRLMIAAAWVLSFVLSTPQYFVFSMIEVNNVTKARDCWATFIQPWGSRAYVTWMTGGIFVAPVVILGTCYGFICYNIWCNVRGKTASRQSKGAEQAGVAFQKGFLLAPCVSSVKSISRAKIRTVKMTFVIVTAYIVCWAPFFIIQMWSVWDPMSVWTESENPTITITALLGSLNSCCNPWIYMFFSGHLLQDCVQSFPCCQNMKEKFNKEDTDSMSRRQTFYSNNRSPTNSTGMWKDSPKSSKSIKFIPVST

Row | IC50 [1] | Ki [1] | Structure (SMILES) | further results
1 | > 20000 nM | – | CC(=O)NC1C(=O)N(C(C(=O)OCc2ccccc2)C2(C)OCCO2)[C@@H]1/C=C/c1ccccc1 (stereo not given in full) | –
2 | – | 179 nM | C[C@@H](NC(=O)[C@H](CC(=O)N1CCC(CCN2CCCCC2)CC1)N1C(=O)[C@@H](N2C(=O)OC[C@@H]2c2ccccc2)[C@H]1/C=C/c1ccccc1)c1ccccc1 | –
3 | > 5000 nM | – | CC1(C(C(=O)OCc2ccccc2)N2C(=O)C(NC(=O)Nc3ccccc3)[C@H]2/C=C/c2ccccc2)OCCO1 (stereo not given in full) | –
4 | > 20000 nM | – | CC1(C(C(=O)OCc2ccccc2)N2C(=O)C(C)(C)[C@H]2/C=C/c2ccccc2)OCCO1 (stereo not given in full) | –
5 | > 20000 nM | – | CC(C)(C)C(=O)C(C(=O)OCc1ccccc1)N1C(=O)[C@@H](N2C(=O)OC[C@@H]2c2ccccc2)[C@H]1C=O (stereo not given in full) | –
6 | 400 nM | – | O=C(CN1C(=O)[C@@H](N2C(=O)OC[C@@H]2c2ccccc2)[C@H]1/C=C/c1ccccc1)OCc1ccccc1 | –
7 | 405 nM | – | CC1(C(C(=O)OCC[Si](C)(C)C)N2C(=O)[C@@H](N3C(=O)OC[C@@H]3c3ccccc3)[C@H]2/C=C/c2ccccc2)OCCO1 (stereo not given in full) | –
8 | – | > 12 nM | O=C(NCc1cccc(C(F)(F)F)c1)[C@@H](CCC(=O)N1CCN(CC2CCCCC2)CC1)N1C(=O)[C@@H](N2C(=O)OC[C@@H]2c2ccccc2)[C@H]1/C=C/c1ccccc1 | –
9 | – | 30 nM | O=C(NCc1cccc(C(F)(F)F)c1)[C@H](CC(=O)N1CCN(C2CCCCC2)CC1)N1C(=O)[C@@H](N2C(=O)OC[C@@H]2c2ccccc2)[C@H]1/C=C/c1ccccc1 | –
10 | – | > 600 nM | CN(C)CCCNC(=O)[C@H](CC(=O)NCc1cccc(C(F)(F)F)c1)N1C(=O)[C@@H](N2C(=O)OC[C@@H]2c2ccccc2)[C@H]1/C=C/c1ccccc1 | –
11 | 100 nM | – | O=C(OCc1ccccc1)C(C(=O)c1ccccc1)N1C(=O)[C@@H](N2C(=O)OC[C@@H]2c2ccccc2)[C@H]1/C=C/c1ccccc1 (stereo not given in full) | –
12 | – | – | CN(Cc1cccc(C(F)(F)F)c1)C(=O)[C@@H](CC(=O)N1CCC(N2CCCCC2)CC1)N1C(=O)[C@@H](N2C(=O)OC[C@@H]2c2ccccc2)[C@H]1/C=C/c1ccccc1 | Cmax [2]: 160 ng/mL; Tmax [3]: 4 h; half-life [4]: 4 h; Cmax [5]: 48 ng/mL; half-life [6]: 6 h
13 | > 20000 nM | – | CC1(C(C(=O)OCc2ccccc2)N2C(=O)C(N)[C@H]2/C=C/c2ccccc2)OCCO1 (stereo not given in full) | –
14 | – | – | CC(C)C[C@@H](C(=O)N1CCC(CCN2CCCCC2)CC1)N1C(=O)[C@@H](N2C(=O)OC[C@@H]2c2ccccc2)[C@H]1/C=C/c1ccccc1 | concentration at 4 h [7]: 100 nM
15 | – | 23 nM | O=C(NCc1cccc(C(F)(F)F)c1)[C@H](CC(=O)N1CCC(CCN2CCCCC2)CC1)N1C(=O)[C@@H](N2C(=O)OC[C@@H]2c2ccccc2)[C@H]1/C=C/c1ccccc1 | –
16 | – | 6100 nM | O=C(C[C@@H](C(=O)N1CCN(CCc2ccccc2)CC1)N1C(=O)[C@@H](N2C(=O)OC[C@@H]2c2ccccc2)[C@H]1/C=C/c1ccccc1)NCc1cccc(C(F)(F)F)c1 | –
17 | – | > 600 nM | CN(C)CCNC(=O)[C@H](CC(=O)NCc1cccc(C(F)(F)F)c1)N1C(=O)[C@@H](N2C(=O)OC[C@@H]2c2ccccc2)[C@H]1/C=C/c1ccccc1 | –
18 | 1000 nM | – | CC(C)C[C@@H](C(=O)NCc1ccccc1Cl)N1C(=O)[C@@H](N2C(=O)OC[C@@H]2c2ccccc2)[C@H]1/C=C/c1ccccc1 | –
19 | – | – | O=C(NCc1cccc(C(F)(F)F)c1)[C@@H](CC(=O)N1CCC(N2CCCCC2)CC1)N1C(=O)[C@@H](N2C(=O)OC[C@@H]2c2ccccc2)[C@H]1/C=C/c1ccccc1 | Cmax [2]: 50 ng/mL
20 | > 500 nM | – | CC(C)(C)C(=O)C(C(=O)OCc1ccccc1)N1C(=O)[C@@H](N2C(=O)OC[C@@H]2c2ccccc2)[C@H]1CCc1ccccc1 (stereo not given in full) | –
21 | 2 nM | – | CC(C)(C)C(=O)C(C(=O)OCc1ccccc1)N1C(=O)[C@@H](N2C(=O)OC[C@@H]2c2ccccc2)[C@H]1/C=C/c1ccco1 (stereo not given in full) | –

Row | IC50 [1] | Ki [1] | Structure (SMILES) | further results
22 | > 5000 nM | – | CC1(C(C(=O)O)N2C(=O)[C@@H](N3C(=O)OC[C@@H]3c3ccccc3)[C@H]2/C=C/c2ccccc2)OCCO1 (stereo not given in full) | –
23 | – | < 60 nM | O=C(NCc1cccc(C(F)(F)F)c1)[C@H](CC(=O)N1CCN(C2CCCC2)CC1)N1C(=O)[C@@H](N2C(=O)OC[C@@H]2c2ccccc2)[C@H]1/C=C/c1ccccc1 | –
24 | – | < 60 nM | O=C(NCc1cccc(C(F)(F)F)c1)[C@H](CC(=O)N1CCN(CCN2CCCC2)CC1)N1C(=O)[C@@H](N2C(=O)OC[C@@H]2c2ccccc2)[C@H]1/C=C/c1ccccc1 | –
25 | – | < 30 nM | O=C(NCc1ccc(F)c(C(F)(F)F)c1)[C@H](CCC(=O)N1CCN(C2CCCCC2)CC1)N1C(=O)[C@@H](N2C(=O)OC[C@@H]2c2ccccc2)[C@H]1/C=C/c1ccccc1 | –
26 | – | 30 nM | O=C(NCc1cccc(C(F)(F)F)c1)[C@@H](CCC(=O)N1CCC(N2CCCCC2)CC1)N1C(=O)[C@@H](N2C(=O)OC[C@@H]2c2ccccc2)[C@H]1/C=C/c1ccccc1 | –
27 | – | – | C[C@@H](NC(=O)[C@@H](CC(=O)N1CCC(N2CCCCC2)CC1)N1C(=O)[C@@H](N2C(=O)OC[C@@H]2c2ccccc2)[C@H]1/C=C/c1ccccc1)c1ccccc1 | Cmax [2]: 100 ng/mL; Tmax [3]: 4 h; half-life [4]: 2.5 h; Cmax [5]: 20 ng/mL; half-life [6]: 6 h
28 | 45 nM | – | CC1(C(C(=O)OCc2ccccc2)N2C(=O)[C@@H](N3C(=O)OC[C@@H]3c3ccccc3)[C@H]2/C=C/c2ccccc2)OCCO1 (stereo not given in full) | –
29 | 61000 nM | – | CC1(C(C(=O)OCc2ccccc2)N2C(=O)[C@@H](N3C(=O)c4ccccc4C3=O)[C@H]2/C=C/c2ccccc2)OCCO1 (stereo not given in full) | –
30 | – | 1.19 nM | CCCN1CCN(C(=O)CC[C@@H](C(=O)NCc2cccc(C(F)(F)F)c2)N2C(=O)[C@@H](N3C(=O)OC[C@@H]3c3ccccc3)[C@H]2/C=C/c2ccccc2)CC1 | –
31 | – | 8.7 nM | C[C@H](NC(=O)[C@H](CC(=O)N1CCC(CCN2CCCCC2)CC1)N1C(=O)[C@@H](N2C(=O)OC[C@@H]2c2ccccc2)[C@H]1/C=C/c1ccccc1)c1ccccc1 | –
32 | 54 nM | – | CC(C)C[C@@H](C(=O)N1CCC(N2CCCCC2)CC1)N1C(=O)[C@@H](N2C(=O)OC[C@@H]2c2ccccc2)[C@H]1/C=C/c1ccccc1 | –
33 | – | 27.5 nM | O=C(NCc1cccc(C(F)(F)F)c1)[C@@H](CC(=O)N1CCN(N2CCCC2)CC1)N1C(=O)[C@@H](N2C(=O)OC[C@@H]2c2ccccc2)[C@H]1/C=C/c1ccccc1 | –
34 | – | 0.27 nM | O=C(NCc1cccc(C(F)(F)F)c1)[C@H](CCC(=O)N1CCN(C2CCCCC2)CC1)N1C(=O)[C@@H](N2C(=O)OC[C@@H]2c2ccccc2)[C@H]1/C=C/c1ccccc1 | –
35 | 128 nM | – | CC(C)C[C@@H](C(=O)NCc1ccccc1)N1C(=O)[C@@H](N2C(=O)OC[C@@H]2c2ccccc2)[C@H]1/C=C/c1ccccc1 | –
36 | – | 1.17 nM | O=C(NCc1cccc(C(F)(F)F)c1)[C@H](CCC(=O)N1CCN(CCc2ccccc2)CC1)N1C(=O)[C@@H](N2C(=O)OC[C@@H]2c2ccccc2)[C@H]1/C=C/c1ccccc1 | –
37 | – | 9 nM | O=C(CC[C@@H](C(=O)NCc1cccc(C(F)(F)F)c1)N1C(=O)[C@@H](N2C(=O)OC[C@@H]2c2ccccc2)[C@H]1/C=C/c1ccccc1)NCCN1CCCCC1 | –
38 | 262 nM | – | CC(C)C[C@@H](C(=O)NCc1ccc(Cl)cc1)N1C(=O)[C@@H](N2C(=O)OC[C@@H]2c2ccccc2)[C@H]1/C=C/c1ccccc1 | –
39 | – | > 6 nM | C[C@@H](NC(=O)[C@H](CC(=O)N1CCC(N2CCCCC2)CC1)N1C(=O)[C@@H](N2C(=O)OC[C@@H]2c2ccccc2)[C@H]1/C=C/c1ccccc1)c1cccc(C(F)(F)F)c1 | –
40 | – | 1.95 nM | O=C(NCc1cccc(C(F)(F)F)c1)[C@H](CCC(=O)N1CCC(CN2CCCCC2)CC1)N1C(=O)[C@@H](N2C(=O)OC[C@@H]2c2ccccc2)[C@H]1/C=C/c1ccccc1 | –
41 | 85 nM | – | CC(C)(C)C(=O)[C@@H](C(=O)N1CCC(CCN2CCCCC2)CC1)N1C(=O)[C@@H](N2C(=O)OCC2c2ccccc2)C1/C=C/c1ccccc1 (single isomer, unassigned) | –
42 | – | 1.27 nM | C[C@@H](NC(=O)[C@@H](CC(=O)N1CCC(N2CCCCC2)CC1)N1C(=O)[C@@H](N2C(=O)OC[C@@H]2c2ccccc2)[C@H]1/C=C/c1ccccc1)c1cccc(C(F)(F)F)c1 [SRX246] | –
